Results reported in ChEMBL document CHEMBL4257565, “A phenotypic approach to the discovery of compounds that promote non-amyloidogenic processing of the amyloid precursor protein: Toward a new profile of indirect β-secretase inhibitors” (Eur J Med Chem, 2018).

Assays:
Format in all cases: cell-based
[1] = target: T1, Beta-secretase 1 (Homo sapiens, UniProt P56817); experiment: Inhibition of BACE1 in human SH-SY5Y cells harboring wild type APP695 assessed as reduction in amyloid beta (1 to 40) level after 24 hrs by ELISA method
T1 sequence (P56817 whole entry): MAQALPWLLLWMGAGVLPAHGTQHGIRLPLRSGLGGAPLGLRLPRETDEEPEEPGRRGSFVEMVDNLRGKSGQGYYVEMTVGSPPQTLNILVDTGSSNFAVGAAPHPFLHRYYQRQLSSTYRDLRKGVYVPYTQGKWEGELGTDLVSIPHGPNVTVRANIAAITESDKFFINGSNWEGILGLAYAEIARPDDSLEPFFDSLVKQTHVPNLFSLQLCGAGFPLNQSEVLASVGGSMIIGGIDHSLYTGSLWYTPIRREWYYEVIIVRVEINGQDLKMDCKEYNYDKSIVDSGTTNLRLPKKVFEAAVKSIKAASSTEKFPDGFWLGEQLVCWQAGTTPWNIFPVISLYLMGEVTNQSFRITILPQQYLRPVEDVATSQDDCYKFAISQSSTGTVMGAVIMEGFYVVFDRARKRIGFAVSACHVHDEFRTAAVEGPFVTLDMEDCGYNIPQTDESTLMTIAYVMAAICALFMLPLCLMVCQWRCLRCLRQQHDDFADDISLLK
In short: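 Aβ1-40 and Aβ1-42 levels were measured by ELISA in APPwt-expressing SH-SY5Y cells after compound treatment.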

[2] = target: T1, Beta-secretase 1; experiment: Inhibition of BACE1 in human SH-SY5Y cells harboring wild type APP695 assessed as increase in AICD level at 3 uM by Western blot method relative to chloroquine
In short: (§1)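 APP C-terminal fragments (αCTFs and AICD) were detected by Western blot and scored as band intensity. Compounds were tested at 1, 3 and 10 µM.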

[3] = target: T1, Beta-secretase 1; experiment: Inhibition of BACE1 in human SH-SY5Y cells harboring wild type APP695 assessed as increase in alphaCTF level at 3 uM by Western blot method relative to chloroquine; in short: as §1
[4] = target: T1, Beta-secretase 1; experiment: Inhibition of BACE1 in human SH-SY5Y cells harboring wild type APP695 assessed as increase in alphaCTF level at 3 uM by Western blot method relative to untreated control; in short: as §1
[5] = target: T1, Beta-secretase 1; experiment: Inhibition of BACE1 in human SH-SY5Y cells harboring wild type APP695 assessed as increase in AICD level at 3 uM by Western blot method relative to untreated control; in short: as §1

| IC50 [1] | fold change (FC) [2] | fold change (FC) [3] | fold change (FC) [4] | fold change (FC) [5] | SMILES |
| --- | --- | --- | --- | --- | --- |
| 4300 nM | 2.6 | 3.3 |  |  | c1cc(CN2CCCCC2)cc(-c2ccc(NCCCN3CCCCC3)c(OCCN3CCCCC3)c2)c1 |
| 2100 nM | 2.5 | 2.6 |  |  | c1cc(-c2ccc(NCCCN3CCCCC3)c(OCCN3CCCCC3)c2)ccc1CN1CCCCC1 |
| 9100 nM | 0.2 | 0.1 |  |  | c1ccc(-c2cccc(OCCN3CCCCC3)c2)cc1 |
| 2600 nM | 2.7 | 4.3 |  |  | c1ccc(-c2ccc(NCCCN3CCCCC3)c(OCCN3CCCCC3)c2)c(CN2CCCCC2)c1 |
| 2800 nM | 1.7 | 3.1 |  |  | c1ccc(-c2ccc(NCCCN3CCCCC3)c(OCCN3CCCCC3)c2)c(CN2CCOCC2)c1 |
| 1700 nM | 1.8 | 1.3 |  |  | CC(C)CN(CCCN1CCN(CCCNc2nc3ccccc3[nH]2)CC1)CC(C)C |
| 3900 nM | 0.8 | 0.9 |  |  | CN(C)Cc1ccccc1-c1ccc(NCCCN2CCCCC2)cc1 |
| 1400 nM | 4.8 | 5 |  |  | CN(C)Cc1ccccc1-c1ccc(NCCN2CCCCC2)c(OCCN2CCCCC2)c1 |
| 2100 nM | 5.1 | 4.5 | 50 | 30 | CN(C)Cc1ccccc1-c1ccc(NCCCN2CCCCC2)c(OCCCN2CCCCC2)c1 |
| 5000 nM | 2 | 3.6 |  |  | CN(C)Cc1ccn(-c2ccc(NCCCN3CCCCC3)c(OCCN3CCCCC3)c2)c1 |
